Among the data in the array DNA melting data of Ke et al. (doi:10.1101/2024.01.08.574731) are folding enthalpy and Tm values, retold here.

Data set [1] can be described thus: folding enthalpy; higher = less favourable; fluorescence melt of hairpins on a sequencing array, two-state fit. Particulars: sodium 0.088 M. The method in brief:
(§1)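 Folding enthalpy and melting temperature come from bootstrapped two-state fits to Cy3 fluorescence of library hairpins carrying annealed Cy3 and quencher oligos on a sequenced MiSeq flow cell. Imaging was done in 50 mM Na-HEPES pH 8.0, 25 mM NaCl, stepping by 2.5 °C up to 60 °C, and signals were normalised to pre-quench Cy3 and to control constructs. Results of four replicates were combined by inverse variance, and fitted temperatures were raised by 9.35 °C to match UV melts.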

A short description of data set [2]: melting temperature; fluorescence melt of hairpins on a sequencing array, two-state fit, raised by 9.35 °C to match UV melts. The conditions noted are these: sodium 0.088 M. The essentials: as §1

For GCGGAGCGAAAGCTAGGC ((..(((....)))..)), the folding enthalpy in data set [1] was -9.5 kcal/mol. Also, the Tm in data set [2] stood at 41.9 °C.
On to GCGGAGCGAAAGCTTAGC ((..(((....)))..)), for which, in data set [1], the folding enthalpy was -14.1 kcal/mol. Moreover, the Tm in data set [2] came out at 52.3 °C.
Regarding GCGGAGGGAAACTTCCGC (((((.(....).))))), the folding enthalpy in data set [1] is -35.4 kcal/mol. Also, the Tm in data set [2] worked out at 57.9 °C.
The like results for GCGGAGTGCCGC ((((....)))) were, in that order, -13.7 kcal/mol and 57.1 °C.
For GCGGATACCGC ((((...)))), the folding enthalpy in data set [1] was -25.8 kcal/mol. Also, the Tm in data set [2] was 57.1 °C.
The like results for GCGGATACGAAAGTACGC (((..(((....)))))) were, in that order, -27 kcal/mol and 49.4 °C.
Taken in the same sequence, the figures for GCGGATGACCGC ((((....)))) were -21.6 kcal/mol and 54.8 °C.
Regarding GCGGATTACCGC ((((....)))), in data set [1], the folding enthalpy is -20 kcal/mol. Also, in data set [2], the Tm stood at 54.9 °C.
With GCGGATTCCCGC ((((....)))), the folding enthalpy in data set [1] was -20.8 kcal/mol. Besides, in data set [2], the Tm came to 55 °C.
Taken in the same sequence, the figures for GCGGCACCCCGC ((((....)))) were -24.8 kcal/mol and 53.8 °C.
For the sequence GCGGCAGCGAAAGCTCGC (((..(((....)))))), the folding enthalpy in data set [1] is -11.7 kcal/mol. Further, the Tm in data set [2] stood at 51.5 °C.
The like results for GCGGCAGGAAACCACCGC ((((..(....)..)))) were, in that order, -25.9 kcal/mol and 45.2 °C.
GCGGCAGGAAACTGCCAC (.(((((....))))).): the folding enthalpy in data set [1] is -10.8 kcal/mol. In addition, in data set [2], the Tm was 54.6 °C.
Take GCGGCAGGAAACTGCTGC ((.((((....)))).)): in data set [1], the folding enthalpy was -43.2 kcal/mol. For the same sequence, in data set [2], the Tm came to 62.9 °C.
For GCGGCCACCGC ((((...)))), the folding enthalpy in data set [1] was -19.6 kcal/mol. Besides, in data set [2], the Tm came out at 59.5 °C.
As for GCGGCCCACCGC ((((....)))), the folding enthalpy in data set [1] was -19.6 kcal/mol. In addition, the Tm in data set [2] turned out to be 60 °C.
Turning to GCGGCCGAAAGGCCCCGC ((((((....)))..))), in data set [1], the folding enthalpy is -10.3 kcal/mol. In data set [2], the Tm came out at 48.1 °C.
Regarding GCGGCCGAAAGGCTTCGC ((((((....)))..))), in data set [1], the folding enthalpy is -17.1 kcal/mol. Besides, in data set [2], the Tm came out at 53.5 °C.
Turning to GCGGCCGCGAAAGCGCGC (((..(((....)))))), the folding enthalpy in data set [1] is -11.6 kcal/mol. Besides, the Tm in data set [2] was 59.5 °C.
Regarding GCGGCCGGAAACGGCCAC (.(((((....))))).), the folding enthalpy in data set [1] was -9.59 kcal/mol. For the same sequence, in data set [2], the Tm stood at 53 °C.
GCGGCCTCCCGC ((((....)))): the folding enthalpy in data set [1] was -22.3 kcal/mol. Moreover, in data set [2], the Tm worked out at 56.3 °C.
As for GCGGCGCGAAAGCGTAGC ((..(((....)))..)), the folding enthalpy in data set [1] was -26.1 kcal/mol. Also, the Tm in data set [2] came out at 65.8 °C.
With GCGGCGCGAAAGCTGCGC (((..((....))..))), the folding enthalpy in data set [1] is -26.1 kcal/mol. In addition, the Tm in data set [2] came out at 63.3 °C.
As to GCGGCGGTCCGC ((((....)))), the folding enthalpy in data set [1] is -17.6 kcal/mol. Also, in data set [2], the Tm worked out at 58.7 °C.
Take GCGGCGTACCGC ((((....)))): the folding enthalpy in data set [1] was -17.2 kcal/mol. Besides, the Tm in data set [2] worked out at 64.7 °C.
For the sequence GCGGCGTCGAAAGACCGC (((..(((....)))))), in data set [1], the folding enthalpy is -27.5 kcal/mol. In data set [2], the Tm is 54.6 °C.
As to GCGGCTAACCGC ((((....)))), the folding enthalpy in data set [1] was -26.2 kcal/mol. In addition, in data set [2], the Tm was determined as 56.5 °C.
Regarding GCGGCTATCCGC ((((....)))), in data set [1], the folding enthalpy was -20.1 kcal/mol. In data set [2], the Tm is 61.2 °C.
Taken in the same sequence, the figures for GCGGCTCCCCGC ((((....)))) were -22.1 kcal/mol and 54.8 °C.
Turning to GCGGCTCGAAAGAGCGC (((.(((....)))))), the folding enthalpy in data set [1] was -20.1 kcal/mol. Moreover, the Tm in data set [2] worked out at 68.8 °C.
In the case of GCGGCTGGAAACGGCTGC ((.((.(....).)).)), the folding enthalpy in data set [1] is -38.5 kcal/mol. In addition, the Tm in data set [2] was determined as 53 °C.
For the sequence GCGGCTGGAAACGGTCGC (((.(.(....).).))), the folding enthalpy in data set [1] was -43.2 kcal/mol. The Tm in data set [2] is 54 °C.
With GCGGCTGTCCGC ((((....)))), the folding enthalpy in data set [1] is -28.3 kcal/mol. Moreover, the Tm in data set [2] came to 57.9 °C.
Regarding GCGGCTTACCGC ((((....)))), the folding enthalpy in data set [1] was -26.1 kcal/mol. Besides, in data set [2], the Tm worked out at 61.2 °C.
For GCGGGACCCCGC ((((....)))), the folding enthalpy in data set [1] is -26 kcal/mol. For the same sequence, the Tm in data set [2] is 67.8 °C.
In the case of GCGGGAGACCGC ((((....)))), the folding enthalpy in data set [1] was -14.4 kcal/mol. Moreover, the Tm in data set [2] worked out at 66.3 °C.
GCGGGATCCGC ((((...)))): the folding enthalpy in data set [1] is -17.1 kcal/mol. The Tm in data set [2] was determined as 59.2 °C.
Consider GCGGGCCCGAAAGGGCGC (((..(((....)))))), for which the folding enthalpy in data set [1] was -8.34 kcal/mol. For the same sequence, the Tm in data set [2] worked out at 58 °C.
